Source: PubChem BioAssay (several laboratories)
In the library only some 3.3% were active in any assay of this set; here they are far more common.
Myeloid diff 2: induction of myeloid progenitor differentiation, primary screen, cell-based, flow cytometry, MLPCN library. 360,000 compounds, 1% hits. AID 624256, 2012. ER-HoxA9 myeloid progenitors, lysozyme-GFP differentiation. calls only at 10 µM;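 active = normalized GFP-positive differentiation at or above the plate's own cutoff, the solvent-only control mean plus 3 SD; inconclusive = no clear call, values can overlap the other calls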;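 note: cells exposed to compound for four days before flow analysis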
ABCB6 inh 2: ABCB6 transporter inhibitors, primary screen, K562-ABCB6 cells, flow cytometry, MLPCN library; ATP-binding cassette sub-family B member 6 (Homo sapiens), Q9NP58; K562-ABCB6 porphyrin accumulation, 1 h; active compounds read low; fluorescence ratio to DMSO, % at 10 µM; 360,000 compounds, 0.19% hits;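 active = fluorescence ratio to DMSO below 75%, the collection mean minus 3 SD; inconclusive = too few cells collected in the well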;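 note: signal is porphyrin accumulated inside mitochondria; 100% equals median channel fluorescence of DMSO control wells; lower ratio means ABCB6 inhibition with less porphyrin fluorescence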
Arrestin-AP2 inh: inhibitors of beta-arrestin/AP2 binding, primary screen, biochemical, GPCR trafficking, flow cytometry; beta-arrestin 1 C-terminal peptide binding to AP2 beta2-adaptin appendage (human); FITC-arrestin peptide / GST-AP2 beads; AP2 beta2 appendage carries R879A mutation; inhibition, % at 10 µM; 340,000 compounds, 0.31% hits; AID 504490, 2011;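 active = inhibition above a set limit, near 3 SD of compounds lacking own fluorescence, cut at about 54% in these data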;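 note: plate controls were DMSO wells for no effect and 5 µM unlabelled arrestin peptide for full effect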
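Material – AP2 appendage R879A on GSH beads · Buffer or medium – PBS with 0.05% Tween 20 and 0.1% BSA · Probe or stimulus – fluorescein-tagged arrestin peptide at 50 nM final · Incubation – compound with beads 12 min RT, then probe 1 h RT · Detection – high-throughput flow cytometry of beads, ex 488, em 535 nm · Evaluation – percent response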
CendR NRP1 mod: modulators of CendR peptide binding to NRP-1, primary screen, biochemical, fluorescence polarization, uHTS; FAM-RPARPAR peptide binding to NRP-1; inhibition, % at 25 µM; 360,000 compounds, 0.85% hits;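 active = inhibition or corrected inhibition above about 18%, plus a signal ratio from 0.5 to 1.5, limit read from the data, passing the limit was not always enough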
Exocytosis inh: LAMP-1 surface exposure blockers, TALL-104 cells – cell-based, flow cytometry, MLPCN library, primary screen | inhibition, % at 10 µM | 360,000 compounds, 0.66% hits | TALL-104 LAMP-1 surface exposure; cells stimulated with thapsigargin and PMA | AID 651702, 2012;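 active = inhibition above about 55%, limit read from the data; inconclusive = no clear call, values can overlap the other calls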
ATG4B inh: ATG4B protease inhibitors, primary screen, biochemical, fluorescence, uHTS; Cysteine protease ATG4B (Homo sapiens), Q9Y4P1; ATG4B cleavage of LC3-PLA2, NBD-HPC fluorescence, 1 h; inhibition, % at 8.33 µM; 340,000 compounds, 0.51% hits; in the data active = inhibition above about 40%
Target sequence (Q9Y4P1 whole entry, looked up): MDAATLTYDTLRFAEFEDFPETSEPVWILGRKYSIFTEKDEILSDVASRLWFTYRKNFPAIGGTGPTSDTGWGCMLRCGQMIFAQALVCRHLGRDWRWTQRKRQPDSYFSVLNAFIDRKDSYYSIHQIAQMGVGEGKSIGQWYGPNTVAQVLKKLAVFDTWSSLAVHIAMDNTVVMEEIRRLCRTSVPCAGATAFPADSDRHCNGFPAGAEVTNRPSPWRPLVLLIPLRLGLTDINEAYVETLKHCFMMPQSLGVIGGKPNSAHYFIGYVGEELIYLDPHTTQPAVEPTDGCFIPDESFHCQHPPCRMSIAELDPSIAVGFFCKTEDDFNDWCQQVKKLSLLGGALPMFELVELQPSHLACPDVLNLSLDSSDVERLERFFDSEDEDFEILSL
PLA2 counter: PLA2 enzyme inhibition, counter-screen for ATG4B inhibitor project, biochemical, single concentration, uHTS hits. shares compounds with ATG4B inh. purified PLA2, NBD-C6-HPC fluorescence, 45 min. inhibition, % at 8.33 µM. 1,600 compounds, 66% hits. AID 588402, 2011; in the data active = inhibition above about 50%
Target sequence (P04054 whole entry, looked up): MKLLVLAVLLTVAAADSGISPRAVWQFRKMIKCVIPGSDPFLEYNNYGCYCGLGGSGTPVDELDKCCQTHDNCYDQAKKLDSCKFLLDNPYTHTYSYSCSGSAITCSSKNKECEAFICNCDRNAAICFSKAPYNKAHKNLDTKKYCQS
Numbers without * were called inactive; i = inactive; ? = inconclusive; . = no result given; + = active, no number.

SMILES	Myeloid diff 2	ABCB6 inh 2	Arrestin-AP2 inh	CendR NRP1 mod	Exocytosis inh	ATG4B inh	others
COc1ccc2c(c1)[C@H]1[C@H](CO2)[C@H](c2ccccc2)[C@]2(C)C(=O)Nc3ccc(C)cc3C(=O)N12	i	98.0	32.5	3.8	30.6	6.0
Cc1ccc(/C(=N/Nc2nc3ccccc3s2)C2=C(O)c3ccccc3C2=O)cc1	i	96.0	-3.7	1.5	-3.0	45.0*	PLA2 counter=65.0*
FC(F)Sc1ccc(NC(=S)NCc2ccccc2)cc1	i	99.0	-4.7	-1.5	1.1	43.7*	PLA2 counter=60.2*
O=S(=O)(Nc1ncnc2sc3c(c12)CCC3)c1ccc2ccccc2c1	i	94.0	-2.5	-10.0	0.5	40.9*	PLA2 counter=55.7*
O=C1/C(=C/c2c[nH]c3ccccc23)CCC/C1=C\c1c[nH]c2ccccc12	?	133.0	8.3	-97.5	5.9	75.5*	PLA2 counter=74.5*
O=Cc1ccccc1OCCCOc1cccc2cccnc12	i	93.0	5.5	-6.9	13.2	65.1*	PLA2 counter=75.0*
Cc1c(CN2CCN(CC(C)(C)C)C(CCO)C2)[nH]c2ccccc12 (centres undefined)	i	99.0	9.5	-0.4	0.4	-3.8
Cc1cc(C(=O)Nc2cccc(S(=O)(=O)N3CCCC3)c2)c2ccccc2n1	i	88.0	3.4	2.8	-2.3	-14.9
CNc1cc(=O)n(C)c(=O)n1-c1ccccc1	i	99.0	-1.6	-0.3	-0.3	-1.5
COc1ccc(C(=O)Cn2nnc(-c3ccccc3F)n2)cc1	i	97.0	28.6	7.1	1.6	0.1
Cc1ccc(CC2CC(=O)N(c3cc(Cl)ccn3)C2=O)cc1 (centres undefined)	i	102.0	-3.7	1.3	-3.3	3.5
O=C(CNC(=O)c1ccc(Br)cc1)NCC(=O)OCC(=O)c1ccc(F)cc1	i	98.0	-11.2	26.1*	-3.3	-3.6
O=C(COc1ccccc1O)N1CCN(C(=O)c2ccco2)CC1	i	101.0	-3.8	32.4*	-2.0	2.2
O=C(OCc1ccccc1)N1CCC2CC1c1cc(N3CCN(S(=O)(=O)c4cccc5ccccc45)CC3)ccc12 (centres undefined)	i	103.0	.	9.5	-1.9	.
Fc1ccc(CNC(=S)Nc2cccc(C(F)(F)F)c2)cc1	i	100.0	12.7	4.7	-7.6	70.9*	PLA2 counter=69.7*
C#CCOCCOCCOCCNc1nc(N2CCN(C(=O)[C@H](CCCCN)n3cc(CN)nn3)CC2)nc(N2CCN(C(=O)[C@H](CCCN=C(N)N)n3cc(C(N)[C@H](C)CC)nn3)CC2)n1 (some centres undefined)	i	97.0	13.3	3.8	-15.4	1.7
O=C(COC(=O)c1cc(Cl)ccc1O)NNC(=O)c1ccccc1F	i	96.0	0.0	0.2	-5.0	-6.0
C[C@@H]1CN([C@H](C)CO)C(=O)CCCn2cc(nn2)CO[C@H]1CN(C)C(=O)Nc1ccc(F)cc1	i	91.0	.	2.0	2.8	.
CC1CCCN(C(=O)c2ccc(COc3ccccc3Br)cc2)C1 (centres undefined)	i	96.0	-4.9	9.8	0.0	61.0*	PLA2 counter=68.6*
CCn1c(=NC(=O)CSCC(=O)Nc2nccs2)sc2ccccc21	i	96.0	-8.5	31.7*	-1.3	0.9
COC(=O)COc1ccc(-c2ccc(F)cc2)cc1C=O	i	97.0	7.5	11.5	3.7	43.4*	PLA2 counter=59.1*
O=S(=O)(Nc1c(S(=O)(=O)c2ccccc2)c2nc3ccccc3nc2n1C1CCCCC1)c1ccccc1	i	102.0	13.8	-19.1	28.5	44.6*	PLA2 counter=50.1*
Cc1ccc(/C=C/C(=O)OCC(=O)NCc2cccs2)o1	i	93.0	4.9	13.1	-0.4	5.5
CCc1ccc[n+](-c2[nH]c(=O)sc2/C=N/N=C(\[O-])c2ccncc2)c1	i	100.0	0.3	14.6	6.1	-5.8
COc1ccc(C(=O)Nc2cccc(/C=C(\CCC(=O)O)c3nc4ccccc4s3)c2)cc1	i	98.0	-2.6	-46.4	-1.3	58.9*	PLA2 counter=74.1*
SMILES	Myeloid diff 2	ABCB6 inh 2	Arrestin-AP2 inh	CendR NRP1 mod	Exocytosis inh	ATG4B inh	others
CSCCC(NS(=O)(=O)c1ccccc1F)C(=O)NCCCn1nc(C)cc1C (centres undefined)	i	102.0	-4.8	3.8	-5.3	4.3
CS(=O)(=O)c1ccc(C(=O)OCc2nnc(-c3ccc(Cl)cc3)o2)cc1[N+](=O)[O-]	i	99.0	13.4	-0.8	59.7*	-2.3
CN(C)CCNC(=O)C(c1ccccc1)c1ccccc1	i	84.0	-8.5	-4.3	0.0	-9.4
O=[N+]([O-])c1ccc(NN=Cc2ccc(O)cc2)nc1	i	95.0	21.1	-0.9	4.1	2.9
CN(CC(=O)Nc1cccc(F)c1)C(=O)c1cccc(S(=O)(=O)N2CC3(C)CC2CC(C)(C)C3)c1 (centres undefined)	i	97.0	-3.0	-2.1	17.3	5.6
O=c1cc(-c2ccccc2Cl)oc2c(NS(=O)(=O)c3cc(Cl)cc(Cl)c3O)ccc(O)c12	i	96.0	34.7	-49.8	-2.7	101.0*	PLA2 counter=102.8*
CCOC(=O)c1nc2cc3n(c(C)c-2c1C)C(C)C(C)=C3C (centres undefined)	i	93.0	-5.3	-4.5	-3.2	-1.3
O=C(CN1CCOCC1)Nc1cc(C(F)(F)F)ccc1Cl	i	93.0	-4.2	2.3	-3.5	-8.4
COc1cccc(NC(=O)NC2CCCc3ccccc32)c1 (centres undefined)	i	95.0	12.4	7.8	13.4	61.8*	PLA2 counter=62.3*
COc1ccc2c(c1)[C@@H]1[C@H](CO2)[C@H](c2ccccc2)[C@]2(C)C(=O)Nc3ccc(C)cc3C(=O)N12	i	95.0	-0.8	-2.3	-4.1	46.4*	PLA2 counter=70.7*
O=C(COC(=O)c1c(F)cccc1Cl)NC1CCCCC1	i	96.0	36.2	-6.2	2.7	1.8
O=C(COc1ccc(Cl)cc1Cl)N1CCN(C(=O)c2ccco2)CC1	i	98.0	-3.9	3.8	3.4	-19.0
CC(C)Cc1nnc(NC(=O)CCC(=O)N2CCCCC2)s1	i	95.0	-1.6	18.2*	-3.3	-5.9
Cc1ccccc1CSc1nnnn1-c1ccc(C(N)=O)cc1	i	98.0	-10.4	-9.8	-9.9	57.5*	PLA2 counter=54.2*
CCn1c(Cc2cccs2)nnc1SCC(=O)NC1CC1	+	103.0	2.2	2.4	-0.7	0.7
Oc1ccccc1C=NCCN=Cc1ccccc1O	i	107.0	-7.2	0.9	-1.8	9.4
Cc1csc(C(=O)O)c1NC(=O)c1cccc([N+](=O)[O-])c1	i	102.0	-11.1	1.5	1.9	3.5
CN(c1ccccc1)C1CCCCC1NS(=O)(=O)c1ccc(Cl)cc1 (centres undefined)	i	104.0	9.2	6.8	3.3	56.7*	PLA2 counter=64.4*
